Data on 26 compounds can be found in article PMC4603714 (Drug Design, Development and Therapy, 2015).

SMILES strings stand for the structures.

Assay [1] deals with HDAC (HeLa cell nuclear extract). As to the kind of experiment: In vitro HDAC inhibition fluorescence assay. The assay is classed as biochemical, human. As to conditions: read-out: HeLa cell nuclear extract IC50, substrate Boc-Lys(acetyl)-AMC, mean of three experiments. The procedure, abridged: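 HeLa nuclear extract preincubated with test compound at several concentrations, 10 min at 37°C. Boc-Lys(acetyl)-AMC then added and incubated 30 min at 37°C. Reaction stopped with developer containing trypsin and trichostatin A. Fluorescence read 20 min later (ex 390/em 460 nm). Inhibition calculated relative to control wells. IC50 obtained by regression of concentration against inhibition ratio.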

For assay [2], the system named is U937 cells. As to the kind of experiment: In vitro antiproliferative assay. Type of assay: cell-based. As to conditions: Homo sapiens, U-937, 48 h, read-out: U937 IC50. Put shortly: (§1)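 Cells kept in RPMI-1640 with 10% FBS at 37°C, 5% CO2. Passaged into plates the day before dosing and grown at least 4 h before test compound was added. Exposure was 48 h, then 0.5% MTT for 4 h. Formazan was dissolved in DMSO for 15 min and absorbance read at 570 nm. Inhibition was taken relative to control wells, and IC50 was obtained by regression of concentration versus inhibition ratio.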

For assay [3], the system named is H7402 cells. As to the kind of experiment: In vitro antiproliferative assay. Type of assay: cell-based. As to conditions: Homo sapiens, H7402, 48 h, read-out: H7402 IC50. Put shortly:
as §1

In assay [4] the test system is U266 cells. As to the kind of experiment: In vitro antiproliferative assay. The assay is classed as cell-based. As to conditions: Homo sapiens, U-266, 48 h, read-out: U266 IC50. The procedure, abridged:
as §1

For assay [5], the system named is KG-1 cells. As to the kind of experiment: In vitro antiproliferative assay. The assay is classed as cell-based. As to conditions: Homo sapiens, KG-1, 48 h, read-out: KG-1 IC50. The procedure, abridged:
as §1

Assay [6] has as its system HeLa cells. As to the kind of experiment: In vitro antiproliferative assay. The assay is classed as cell-based. As to conditions: Homo sapiens, 48 h, read-out: HeLa IC50. Put shortly:
as §1

In assay [7] the test system is HCT116 cells. As to the kind of experiment: In vitro antiproliferative assay. Type of assay: cell-based. As to conditions: Homo sapiens, HCT-116, 48 h, read-out: HCT116 IC50. The procedure, abridged: as §1

In general, IC50 refers to the concentration at which inhibition is half-maximal. As to `COc1cccc(NC(=O)N[C@H](C(=O)Nc2ccc(C(=O)NO)cc2)c2ccccc2)c1` [Compound 7a, (S)-N-Hydroxy-4-(2-(3-(3-methoxyphenyl)ureido)-2-phenylacetamido)benzamide], the 50% inhibitory concentration (IC50) in assay [1] stood at 13.3 nM; in assay [2], 6100 nM.

Turning to `O=C(Nc1cccc(Cl)c1)N[C@H](C(=O)Nc1ccc(C(=O)NO)cc1)c1ccccc1` [Compound 7b, (S)-4-(2-(3-(3-Chlorophenyl)ureido)-2-phenylacetamido)-N-hydroxybenzamide], the values for the 50% inhibitory concentration (IC50) in assay [1] and in assay [2] were 12.6 nM and 2900 nM, respectively.

Consider `O=C(Nc1ccccc1Cl)N[C@H](C(=O)Nc1ccc(C(=O)NO)cc1)c1ccccc1` [Compound 7c, (S)-4-(2-(3-(2-Chlorophenyl)ureido)-2-phenylacetamido)-N-hydroxybenzamide], for which the IC50 stood at 2.3 nM in assay [1] and 4400 nM in assay [2].

For the compound `O=C(Nc1ccccc1F)N[C@H](C(=O)Nc1ccc(C(=O)NO)cc1)c1ccccc1` [Compound 7d, (S)-4-(2-(3-(2-Fluorophenyl)ureido)-2-phenylacetamido)-N-hydroxybenzamide], in assay [1], the concentration for half-maximal inhibition (IC50) was determined as 76.1 nM.

As for `O=C(Nc1ccccc1Br)N[C@H](C(=O)Nc1ccc(C(=O)NO)cc1)c1ccccc1` [Compound 7e, (S)-4-(2-(3-(2-Bromophenyl)ureido)-2-phenylacetamido)-N-hydroxybenzamide], the figures for the concentration for half-maximal inhibition (IC50) in assay [1] and in assay [2] were 4.1 nM and 2000 nM, respectively.

Turning to `Cc1ccccc1NC(=O)N[C@H](C(=O)Nc1ccc(C(=O)NO)cc1)c1ccccc1` [Compound 7f, (S)-N-Hydroxy-4-(2-phenyl-2-(3-(o-tolyl)ureido)acetamido)benzamide], in assay [1], the concentration for half-maximal inhibition (IC50) worked out at 6.3 nM.

Take `Cc1ccc(NC(=O)N[C@H](C(=O)Nc2ccc(C(=O)NO)cc2)c2ccccc2)cc1` [Compound 7g, (S)-N-Hydroxy-4-(2-phenyl-2-(3-(p-tolyl)ureido)acetamido)benzamide]: the IC50 in assay [1] is 2.7 nM; in assay [2] it was 3100 nM.

Take `O=C(Nc1ccc(Cl)cc1Cl)N[C@H](C(=O)Nc1ccc(C(=O)NO)cc1)c1ccccc1` [Compound 7h, (S)-4-(2-(3-(2,4-Dichlorophenyl)ureido)-2-phenylacetamido)-N-hydroxybenzamide]: the results for the IC50 in assay [1] and in assay [2] were 1.2 nM and 5100 nM, respectively.

`Cc1cc(C)cc(NC(=O)N[C@H](C(=O)Nc2ccc(C(=O)NO)cc2)c2ccccc2)c1` [Compound 7i, (S)-4-(2-(3-(3,5-Dimethylphenyl)ureido)-2-phenylacetamido)-N-hydroxybenzamide]: the figures for the IC50 in assay [1] and in assay [2] were 15 nM and 5700 nM, respectively.

In the case of `CCc1cccc(CC)c1NC(=O)N[C@H](C(=O)Nc1ccc(C(=O)NO)cc1)c1ccccc1` [Compound 7j, (S)-4-(2-(3-(2,6-Diethylphenyl)ureido)-2-phenylacetamido)-N-hydroxybenzamide], the IC50 in assay [1] is 178 nM.

`O=C(Nc1cccc2ccccc12)N[C@H](C(=O)Nc1ccc(C(=O)NO)cc1)c1ccccc1` [Compound 7k, (S)-N-Hydroxy-4-(2-(3-(naphthalen-1-yl)ureido)-2-phenylacetamido)benzamide]: the half-maximal inhibitory concentration (IC50) in assay [1] is 124 nM.

Turning to `O=C(NO)c1ccc(NC(=O)[C@@H](NC(=O)c2ccc3ncccc3c2)c2ccccc2)cc1` [Compound 8a, (S)-N-(2-((4-(Hydroxycarbamoyl)phenyl)amino)-2-oxo-1-phenylethyl)quinoline-6-carboxamide], the IC50 in assay [1] came to 168 nM; in assay [2], 10500 nM.

As for `O=C(NO)c1ccc(NC(=O)[C@@H](NC(=O)c2ccc3nccnc3c2)c2ccccc2)cc1` [Compound 8b, (S)-N-(2-((4-(Hydroxycarbamoyl)phenyl)amino)-2-oxo-1-phenylethyl)quinoxaline-6-carboxamide], the IC50 is 163 nM in assay [1] and 10500 nM in assay [2].

On to `O=C(NO)c1ccc(NC(=O)[C@@H](NC(=O)c2ccc3cc[nH]c3c2)c2ccccc2)cc1` [Compound 8c, (S)-N-(2-((4-(Hydroxycarbamoyl)phenyl)amino)-2-oxo-1-phenylethyl)-1H-indole-6-carboxamide], for which the IC50 in assay [1] is 107 nM; in assay [2], 9800 nM.

For `O=C(NO)c1ccc(NC(=O)[C@@H](NC(=O)c2cc3ccccc3[nH]2)c2ccccc2)cc1` [Compound 8d, (S)-N-(2-((4-(Hydroxycarbamoyl)phenyl)amino)-2-oxo-1-phenylethyl)-1H-indole-2-carboxamide], the results for the IC50 in assay [1] and in assay [2] were 53 nM and 8900 nM, respectively.

Consider `O=C(NO)c1ccc(NC(=O)[C@@H](NC(=O)c2cnccn2)c2ccccc2)cc1` [Compound 8e, (S)-N-(2-((4-(Hydroxycarbamoyl)phenyl)amino)-2-oxo-1-phenylethyl)pyrazine-2-carboxamide], for which the IC50 in assay [1] was found to be 353 nM.

As for `COc1ccccc1CN[C@H](C(=O)Nc1ccc(C(=O)NO)cc1)c1ccccc1` [Compound 9a, (S)-N-Hydroxy-4-(2-((2-methoxybenzyl)amino)-2-phenylacetamido)benzamide], the IC50 stood at 105 nM in assay [1]; 4100 nM in assay [3]; 1500 nM in assay [4]; 1100 nM in assay [5]; 750 nM in assay [2]; 8000 nM in assay [6]. In assay [7], the IC50 was found to be 1400 nM.

As to `O=C(NO)c1ccc(NC(=O)[C@@H](NCc2ccccc2Cl)c2ccccc2)cc1` [Compound 9b, (S)-4-(2-((2-Chlorobenzyl)amino)-2-phenylacetamido)-N-hydroxybenzamide], the IC50 in assay [1] was found to be 56.1 nM; in assay [3], 4200 nM; in assay [4] it was 2400 nM; in assay [5], 3400 nM; in assay [2] it was 1100 nM; in assay [6], 6000 nM. In addition, the half-maximal inhibitory concentration (IC50) in assay [7] stood at 5500 nM.

For the compound `O=C(NO)c1ccc(NC(=O)[C@@H](NCc2ccccc2Br)c2ccccc2)cc1` [Compound 9c, (S)-4-(2-((2-Bromobenzyl)amino)-2-phenylacetamido)-N-hydroxybenzamide], the concentration for half-maximal inhibition (IC50) is 12.8 nM in assay [1]; 7100 nM in assay [3]; 2100 nM in assay [4]; 1500 nM in assay [5]; 840 nM in assay [2]; 15000 nM in assay [6]. Also, the IC50 in assay [7] turned out to be 2300 nM.

On to `O=C(NO)c1ccc(NC(=O)[C@@H](NCc2ccc(Cl)cc2)c2ccccc2)cc1` [Compound 9e, (S)-4-(2-((4-Chlorobenzyl)amino)-2-phenylacetamido)-N-hydroxybenzamide], for which the concentration for half-maximal inhibition (IC50) turned out to be 13.8 nM in assay [1]; 9600 nM in assay [3]; 3000 nM in assay [4]; 2000 nM in assay [5]; 950 nM in assay [2]; 15600 nM in assay [6]. For the same compound, in assay [7], the IC50 worked out at 3000 nM.

With `O=C(NO)c1ccc(NC(=O)[C@@H](NCc2ccc(O)cc2)c2ccccc2)cc1` [Compound 9f, (S)-N-Hydroxy-4-(2-((4-hydroxybenzyl)amino)-2-phenylacetamido)benzamide], the IC50 in assay [1] stood at 50.3 nM; in assay [3], 12400 nM; in assay [4], 3300 nM; in assay [5], 2500 nM; in assay [2] it was 980 nM; in assay [6], 6800 nM. Also, the IC50 in assay [7] worked out at 3000 nM.

Take `COc1cc(CN[C@H](C(=O)Nc2ccc(C(=O)NO)cc2)c2ccccc2)ccc1O` [Compound 9g, (S)-N-Hydroxy-4-(2-((4-hydroxy-3-methoxybenzyl)amino)-2-phenylacetamido)benzamide]: the IC50 was 72 nM in assay [1]; 200 nM in assay [3]; 4300 nM in assay [4]; 5600 nM in assay [5]; 2000 nM in assay [2]; 200 nM in assay [6]. For the same compound, the IC50 in assay [7] stood at 6200 nM.

Regarding `O=C(/C=C/c1ccc(NC(=O)[C@@H](NC(=O)Nc2ccccc2Cl)c2ccccc2)cc1)NO` [Compound 16a, (S, E)-3-(4-(2-(3-(2-Chlorophenyl)ureido)-2-phenylacetamido)phenyl)-N-hydroxyacrylamide], the half-maximal inhibitory concentration (IC50) in assay [1] stood at 128 nM.

As to `O=C(/C=C/c1ccc(NC(=O)[C@@H](NC(=O)Nc2ccccc2F)c2ccccc2)cc1)NO` [Compound 16b, (S, E)-3-(4-(2-(3-(2-Fluorophenyl)ureido)-2-phenylacetamido)phenyl)-N-hydroxyacrylamide], the IC50 in assay [1] was found to be 215 nM.

Take `O=C(/C=C/c1ccc(NC(=O)[C@@H](NC(=O)Nc2ccccc2Br)c2ccccc2)cc1)NO` [Compound 16c, (S, E)-3-(4-(2-(3-(2-Bromophenyl)ureido)-2-phenylacetamido)phenyl)-N-hydroxyacrylamide]: the half-inhibitory concentration (IC50) in assay [1] is 91.7 nM.

Take `Cc1ccccc1NC(=O)N[C@H](C(=O)Nc1ccc(/C=C/C(=O)NO)cc1)c1ccccc1` [Compound 16d, (S, E)-N-Hydroxy-3-(4-(2-phenyl-2-(3-(o-tolyl)ureido)acetamido)phenyl)acrylamide]: in assay [1], the half-inhibitory concentration (IC50) is 811 nM.
